Data set [1] addresses PD-L1 (Homo sapiens, UniProt Q9NZQ7). In words: Saturation binding on A549-PDL1 cells. The note with it: 37 °C, 1 h. In short, it runs like this:
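Antibody-TCO was ligated with [18F]Tz in PBS (pH 7) at room temperature, and the purified conjugate was added at 0.08–10 nM to A549-PDL1 cells (2 × 10^5/well) for 1 h at 37 °C. Nonspecific binding used 100-fold excess unlabeled antibody added 1 h beforehand. Cell-bound activity was γ-counted. Each condition was run in triplicate, and Kd came from one-site specific-binding nonlinear regression.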

Data set [2] relates to A549-PDL1 cells. In words: Cellular uptake and internalization. The class given is cell-based. In short, it runs like this:
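A549 cells stably transfected with PD-L1 by lentiviral infection, grown in RPMI-1640 with 15% FBS at 37 °C, 5% CO2. Cells were incubated with in vitro ligated [18F]Tz-TCO-antibody for 30, 60, 120 and 180 min at 37 °C, then washed twice in ice-cold PBS. Surface activity was stripped with glycine HCl (1 mol/L, pH 2.2) for 10 min at 37 °C. The lysate gave the internalized fraction; washes plus lysate gave total uptake, γ-counted. Three experiments, each in triplicate.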

Data set [3] deals with A549-PDL1 xenografts. As to the kind of experiment: In vivo pretargeting biodistribution. Set-up: species or system mice. The note with it: 1 h after [^18F]PEG12-Tz; for A549-PDL1 tumor uptake / blood uptake / bone uptake / brain uptake / gall bladder uptake / heart uptake / intestine uptake / kidney uptake / liver uptake / lung uptake / muscle uptake / spleen uptake / stomach uptake / tumor/blood / tumor/muscle: n = 3; for tumor/blood / tumor/muscle: biodistribution. Put shortly: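 Male BALB/c nude mice (4–6 weeks, 13–18 g) received 5 × 10^6 A549-PDL1 and A549 cells in PBS subcutaneously behind the right armpit and were used once tumors reached 5–10 mm. Durvalumab-TCO or atezolizumab-TCO (300 μg in 150 μL PBS) was given i.v. by tail vein. After 24, 48 or 72 h, [18F]PEG12-Tz (1.85 MBq) was given i.v. Mice were killed 1 h later, and organs were weighed, γ-counted and expressed as %ID/g; n = 3. Controls: radioligand alone; blocking by co-injection of 50-fold molar excess atezolizumab plus 50 μg unlabeled tetrazine.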

Data set [4] concerns A549-PDL1 xenografts. In words: Pretargeted micro-PET/CT imaging. In kind it is in vivo, mice. The note with it: for A549-PDL1 tumor uptake (PET): 1 h postinjection of [^18F]PEG12-Tz.
Data set [5] is described as follows: Estimated human dosimetry. Put shortly:
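Male nude mice bearing A549-PDL1 xenografts were imaged by micro-PET/CT under 2–3% isoflurane on a heating pad, with OSEM reconstruction and %ID/g quantification. Pretargeted arm: atezolizumab-TCO 300 μg i.v., then 48 h later the 18F-tetrazine (3.7 MBq) i.v. Direct arm: [18F]Tz-TCO-atezolizumab 7.4 MBq/mouse i.v., imaged at 1, 2, 4, 6 and 8 h. Mouse data were extrapolated to human organ doses.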

This is an account of results in article PMC11375721 (ACS Omega, 2024).

Chain of PD-L1 (Q9NZQ7 19-290): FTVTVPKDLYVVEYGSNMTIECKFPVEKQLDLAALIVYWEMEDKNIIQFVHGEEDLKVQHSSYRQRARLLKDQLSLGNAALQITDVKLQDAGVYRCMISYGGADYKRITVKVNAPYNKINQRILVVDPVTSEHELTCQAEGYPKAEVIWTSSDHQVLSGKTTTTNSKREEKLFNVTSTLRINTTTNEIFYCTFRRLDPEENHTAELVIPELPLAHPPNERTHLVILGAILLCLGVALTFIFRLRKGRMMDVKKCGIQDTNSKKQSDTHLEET

Consider “[^18F]Tz-TCO-atezolizumab: in vitro ligation product of [^18F]Tz with atezolizumab-TCO, directly labeled radioimmunoconjugate”, for which, in data set [1], the dissociation constant (Kd) (in general, the constant that tells how readily two partners part at equilibrium) stood at 1.38 nM. In data set [2] (30 min), this substance displayed a cellular uptake of 3.76 % ID/10^6 cells. In data set [2] (180 min), this substance had a cellular uptake of 9.85 % ID/10^6 cells and an internalization rate of 98.1%.

On to “[^18F]Tz-TCO-durvalumab: in vitro ligation product of [^18F]Tz with durvalumab-TCO”, for which, in data set [1], binding was characterised by a dissociation constant (Kd) of 2.39 nM. This substance had a cellular uptake in data set [2] (30 min) of 5.13 % ID/10^6 cells. In data set [2] (180 min), this substance returned a cellular uptake of 8.40 % ID/10^6 cells and an internalization rate of 73.2%.

On to “atezolizumab pretargeted: pretargeting pair: atezolizumab-TCO injected first, [^18F]PEG12-Tz 24-72 h later, ligated in vivo”, for which, in data set [3] (24 h after antibody-TCO 300 μg), the A549-PDL1 tumor uptake turned out to be 1.16 ± 0.06 % ID/g, the blood uptake turned out to be 1.72 ± 0.09 % ID/g, the bone uptake was 0.38 ± 0.07 % ID/g and the brain uptake came to 0.06 ± 0.01 % ID/g. Also, in data set [3] (24 h after antibody-TCO 300 μg), the gall bladder uptake is listed as 0.94 ± 0.11 % ID/g, the heart uptake is listed as 0.93 ± 0.05 % ID/g, the intestine uptake was 0.51 ± 0.12 % ID/g and the kidney uptake turned out to be 2.04 ± 0.09 % ID/g. In addition, in data set [3] (24 h after antibody-TCO 300 μg), the liver uptake is 0.87 ± 0.08 % ID/g, the lung uptake amounted to 1.78 ± 0.34 % ID/g, the muscle uptake is listed as 0.26 ± 0.04 % ID/g and the spleen uptake was 0.71 ± 0.04 % ID/g. Further, the stomach uptake in data set [3] (24 h after antibody-TCO 300 μg) is on record as 0.40 ± 0.16 % ID/g. In data set [3] (48 h after antibody-TCO 300 μg), this substance yielded an A549-PDL1 tumor uptake of 1.65 ± 0.29 % ID/g, a blood uptake of 1.86 ± 0.15 % ID/g, a bone uptake of 0.28 ± 0.02 % ID/g and a brain uptake of 0.05 ± 0.01 % ID/g. Further, in data set [3] (48 h after antibody-TCO 300 μg), the gall bladder uptake stood at 0.94 ± 0.24 % ID/g, the heart uptake was 1.02 ± 0.14 % ID/g, the intestine uptake amounted to 0.62 ± 0.22 % ID/g and the kidney uptake amounted to 2.82 ± 0.52 % ID/g. In data set [3] (48 h after antibody-TCO 300 μg), this substance registered a liver uptake of 0.96 ± 0.18 % ID/g, a lung uptake of 1.65 ± 0.11 % ID/g, a muscle uptake of 0.31 ± 0.08 % ID/g and a spleen uptake of 0.71 ± 0.12 % ID/g. The substance also gave a stomach uptake in data set [3] (48 h after antibody-TCO 300 μg) of 0.37 ± 0.06 % ID/g. For the same substance, in data set [3] (72 h after antibody-TCO 300 μg), the A549-PDL1 tumor uptake is recorded as 0.90 ± 0.23 % ID/g, the blood uptake was 1.48 ± 0.50 % ID/g, the bone uptake was 0.38 ± 0.03 % ID/g and the brain uptake was 0.05 ± 0.01 % ID/g. Moreover, in data set [3] (72 h after antibody-TCO 300 μg), the gall bladder uptake is 0.63 ± 0.21 % ID/g, the heart uptake amounted to 0.74 ± 0.28 % ID/g, the intestine uptake came out at 0.55 ± 0.15 % ID/g and the kidney uptake is listed as 2.22 ± 0.37 % ID/g. In data set [3] (72 h after antibody-TCO 300 μg), this substance gave a liver uptake of 0.71 ± 0.16 % ID/g, a lung uptake of 0.92 ± 0.06 % ID/g, a muscle uptake of 0.29 ± 0.06 % ID/g and a spleen uptake of 0.81 ± 0.13 % ID/g. In data set [3] (72 h after antibody-TCO 300 μg), this substance registered a stomach uptake of 0.32 ± 0.11 % ID/g. Further, the “A549-PDL1 tumor uptake (PET)” value in data set [4] (24 h interval) turned out to be 0.79 ± 0.06 % ID/g. Besides, the “A549-PDL1 tumor uptake (PET)” value in data set [4] (48 h interval) is 0.94 ± 0.16 % ID/g. The “A549-PDL1 tumor uptake (PET)” value in data set [4] (72 h interval) came to 0.41 ± 0.04 % ID/g. In data set [4] (co-injection of unmodified anti-PD-L1 antibody or unlabeled tetrazine), the “accumulation in A549-PDL1 tumors under blocking” value is “could be blocked”. The “lowering of total effective dose versus [^18F]Tz-TCO-atezolizumab” value in data set [5] (estimated human) is “over 7.5 fold”. In data set [5] (for men, as printed in main text), the “effective internal radiation dose” value is reported as 1.15 × 10^–3 μSv/MBq.

In data set [3] (48 h after antibody-TCO 300 μg), “atezolizumab-TCO: atezolizumab (anti-PD-L1 antibody) modified with TCO-PEG4-NHS Ester, average 8 TCO per antibody” displayed an A549-PDL1 tumor uptake of 1.65 ± 0.15 % ID/g, a blood uptake of 1.86 ± 0.15 % ID/g and a lung uptake of 1.65 ± 0.11 % ID/g. Also, in data set [3] (48 h after atezolizumab-TCO), the “uptake in other organs such as the liver, muscles, bones, and intestines” value is listed as less than 0.96 % ID/g.

In data set [3] (24 h after antibody-TCO 300 μg), “durvalumab pretargeted: pretargeting pair: durvalumab-TCO injected first, [^18F]PEG12-Tz 24-72 h later, ligated in vivo” returned an A549-PDL1 tumor uptake of 2.52 ± 0.16 % ID/g, a blood uptake of 8.80 ± 0.50 % ID/g, a bone uptake of 1.16 ± 0.27 % ID/g and a brain uptake of 0.29 ± 0.07 % ID/g. In data set [3] (24 h after antibody-TCO 300 μg), this substance displayed a gall bladder uptake of 1.29 ± 0.08 % ID/g, a heart uptake of 2.66 ± 0.49 % ID/g, an intestine uptake of 0.54 ± 0.14 % ID/g and a kidney uptake of 3.12 ± 0.31 % ID/g. Besides, in data set [3] (24 h after antibody-TCO 300 μg), the liver uptake is on record as 1.93 ± 0.59 % ID/g, the lung uptake was 7.06 ± 1.90 % ID/g, the muscle uptake worked out at 0.72 ± 0.10 % ID/g and the spleen uptake stood at 1.27 ± 0.22 % ID/g. In data set [3] (24 h after antibody-TCO 300 μg), this substance gave a stomach uptake of 0.50 ± 0.06 % ID/g, a tumor/blood of 0.29 ± 0.04 and a tumor/muscle of 3.51 ± 0.75. In data set [3] (48 h after antibody-TCO 300 μg), this substance yielded an A549-PDL1 tumor uptake of 1.91 ± 0.38 % ID/g, a blood uptake of 6.08 ± 1.82 % ID/g, a bone uptake of 0.98 ± 0.26 % ID/g and a brain uptake of 0.16 ± 0.04 % ID/g. In data set [3] (48 h after antibody-TCO 300 μg), the gall bladder uptake is 1.11 ± 0.35 % ID/g, the heart uptake is on record as 1.57 ± 0.27 % ID/g, the intestine uptake came to 0.40 ± 0.07 % ID/g and the kidney uptake came out at 2.68 ± 0.46 % ID/g. In addition, in data set [3] (48 h after antibody-TCO 300 μg), the liver uptake is given as 1.19 ± 0.23 % ID/g, the lung uptake was 3.19 ± 1.02 % ID/g, the muscle uptake is reported as 0.56 ± 0.20 % ID/g and the spleen uptake came to 0.48 ± 0.34 % ID/g. In data set [3] (48 h after antibody-TCO 300 μg), this substance displayed a stomach uptake of 0.33 ± 0.09 % ID/g, a tumor/blood of 0.31 ± 0.07 and a tumor/muscle of 3.39 ± 0.46. Further, in data set [3] (72 h after antibody-TCO 300 μg), the A549-PDL1 tumor uptake came to 1.60 ± 0.23 % ID/g, the blood uptake is 5.29 ± 0.50 % ID/g, the bone uptake amounted to 0.53 ± 0.04 % ID/g and the brain uptake was 0.14 ± 0.01 % ID/g. In addition, in data set [3] (72 h after antibody-TCO 300 μg), the gall bladder uptake was 0.99 ± 0.22 % ID/g, the heart uptake came to 1.40 ± 0.28 % ID/g, the intestine uptake is listed as 0.51 ± 0.15 % ID/g and the kidney uptake is on record as 2.27 ± 0.37 % ID/g. In data set [3] (72 h after antibody-TCO 300 μg), the liver uptake worked out at 1.01 ± 0.16 % ID/g, the lung uptake is on record as 2.01 ± 0.06 % ID/g, the muscle uptake is recorded as 0.43 ± 0.06 % ID/g and the spleen uptake is 0.62 ± 0.13 % ID/g. In data set [3] (72 h after antibody-TCO 300 μg), this substance yielded a stomach uptake of 0.75 ± 0.28 % ID/g, a tumor/blood of 0.30 ± 0.02 and a tumor/muscle of 3.68 ± 0.98.

In data set [3] (24 h after antibody-TCO 300 μg), “durvalumab-TCO: durvalumab (anti-PD-L1 antibody) modified with TCO-PEG4-NHS Ester, average 12 TCO per antibody” showed an A549-PDL1 tumor uptake of 2.52 ± 0.16 % ID/g, a blood uptake of 8.80 ± 0.50 % ID/g, a lung uptake of 7.06 ± 1.90 % ID/g and a tumor/blood of 0.29. Further, the tumor/muscle in data set [3] (24 h after antibody-TCO 300 μg) came out at 3.51. This substance had an A549-PDL1 tumor uptake in data set [3] (48 h after antibody-TCO 300 μg) of 1.91 ± 0.38 % ID/g. The substance further returned an A549-PDL1 tumor uptake in data set [3] (72 h after antibody-TCO 300 μg) of 1.60 ± 0.23 % ID/g.
